The text below walks through data of the array DNA melting data of Ke et al. (doi:10.1101/2024.01.08.574731).

Data set [1] is described as follows: melting temperature; fluorescence melt of hairpins on a sequencing array, two-state fit, raised by 9.35 °C to match UV melts. The following applies: sodium 0.088 M. Put shortly:
(§1)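 Melting temperature and folding enthalpy were derived from bootstrapped two-state fits. The fitted temperatures were raised by 9.35 °C to agree with UV melts, and four replicates were combined by inverse variance. The underlying data were Cy3 fluorescence images of library hairpins, with annealed Cy3 and quencher oligos, on a sequenced MiSeq flow cell in 50 mM Na-HEPES pH 8.0, 25 mM NaCl, taken in 2.5 °C steps up to 60 °C, normalised to pre-quench Cy3 and to control constructs.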

The nature of data set [2]: folding enthalpy; higher = less favourable; fluorescence melt of hairpins on a sequencing array, two-state fit. Particulars: sodium 0.088 M. In a few lines:
as §1

As for GGGAACCGAAAGGTCCCC (((.(((....))).))), the Tm in data set [1] was 58.1 °C. Also, the folding enthalpy in data set [2] is -25.4 kcal/mol.

Turning to GGGAACCGAAAGGTGCCC (((.(((....))).))), the Tm in data set [1] came out at 64.3 °C. Further, the folding enthalpy in data set [2] is -41.4 kcal/mol.

With GGGAACGAAAGTTACCCC ((((((....)))..))), the Tm in data set [1] is 53.4 °C. Moreover, in data set [2], the folding enthalpy was -20.2 kcal/mol.

As to GGGAACGAAAGTTTGCCC ((((((....)))..))), the Tm in data set [1] is 31.8 °C. For the same sequence, in data set [2], the folding enthalpy is -20.8 kcal/mol.

Turning to GGGAACGCGAAAGCGCCC (((..(((....)))))), in data set [1], the Tm came to 46.5 °C. In addition, in data set [2], the folding enthalpy was -16.4 kcal/mol.

In the case of GGGAAGGGAAACCCTCCC ((((.((....)).)))), the Tm in data set [1] was determined as 46.8 °C. In data set [2], the folding enthalpy was -28.1 kcal/mol.

Consider GGGAAGGGAAACCTTCTC (.(((((....))))).), for which the Tm in data set [1] is 46.6 °C. Further, the folding enthalpy in data set [2] was -23.8 kcal/mol.

As for GGGAAGGGAAACTTTCCC (((((.(....).))))), in data set [1], the Tm turned out to be 45.5 °C. In addition, the folding enthalpy in data set [2] was -26 kcal/mol.

On to GGGAAGTCGAAAGACCCC (((..(((....)))))), for which, in data set [1], the Tm was 44.8 °C. Besides, the folding enthalpy in data set [2] was -22.7 kcal/mol.

On to GGGAATACGAAAGTACCC (((..(((....)))))), for which, in data set [1], the Tm worked out at 33.9 °C. Further, in data set [2], the folding enthalpy is -23 kcal/mol.

GGGAATCCGAAAGGACCC (((..(((....)))))): in data set [1], the Tm came out at 38.1 °C. In data set [2], the folding enthalpy is -18.1 kcal/mol.

For GGGAATGGAAACATTCCC (((((((....))))))), the Tm in data set [1] worked out at 62 °C. In addition, in data set [2], the folding enthalpy is -54.2 kcal/mol.

Regarding GGGAATGGAAACGTTCCC (((((.(....).))))), in data set [1], the Tm was 50.6 °C. The folding enthalpy in data set [2] was -38 kcal/mol.

In the case of GGGACACCGAAAGGTCCC (((..(((....)))))), the Tm in data set [1] turned out to be 51.4 °C. Moreover, in data set [2], the folding enthalpy was -27.7 kcal/mol.

As for GGGACCCGAAAGGGACCC (((.(((....))).))), in data set [1], the Tm stood at 67 °C. In data set [2], the folding enthalpy was -31.1 kcal/mol.

For the sequence GGGACCGAAAGGTACCC ((((((....))).))), the Tm in data set [1] worked out at 64.1 °C. The folding enthalpy in data set [2] is -18.9 kcal/mol.

On to GGGACCGAAAGGTGACCC ((((((....)))..))), for which, in data set [1], the Tm amounted to 45.6 °C. The folding enthalpy in data set [2] is -17.6 kcal/mol.

As for GGGACCGAAAGGTTTCCC ((((((....)))..))), the Tm in data set [1] was 42.5 °C. Also, in data set [2], the folding enthalpy was -18.6 kcal/mol.

As to GGGACCGGAAACGATCCC ((((.((....)).)))), the Tm in data set [1] was 50.8 °C. Moreover, the folding enthalpy in data set [2] was -45.8 kcal/mol.

As to GGGACGGCGAAAGCCCCC (((..(((....)))))), the Tm in data set [1] was 42.3 °C. For the same sequence, the folding enthalpy in data set [2] was -14.8 kcal/mol.

GGGACGGGAAACCACCCC (((..((....))..))): in data set [1], the Tm was 32.1 °C. Besides, in data set [2], the folding enthalpy is -18.4 kcal/mol.

Take GGGACTCGAAAGAGCCCC (((.(((....))).))): in data set [1], the Tm came out at 57.1 °C. Also, in data set [2], the folding enthalpy was -34.6 kcal/mol.

For GGGACTGGAAACAGCCCC (((.(((....))).))), the Tm in data set [1] turned out to be 51.9 °C. The folding enthalpy in data set [2] is -35.3 kcal/mol.

In the case of GGGACTTCGAAAGAACCC (((..(((....)))))), in data set [1], the Tm was determined as 29.8 °C. Moreover, in data set [2], the folding enthalpy is -5.69 kcal/mol.

Take GGGAGACGAAAGTCACCC (((.(((....))).))): in data set [1], the Tm is 58.2 °C. The folding enthalpy in data set [2] was -31.5 kcal/mol.

On to GGGAGACGAAAGTCCCC (((.(((....)))))), for which the Tm in data set [1] came out at 56.4 °C. Moreover, in data set [2], the folding enthalpy is -35.5 kcal/mol.

GGGAGCCGAAAGGCCCC (((.(((....)))))): the Tm in data set [1] worked out at 69 °C. Also, the folding enthalpy in data set [2] is -20.1 kcal/mol.

GGGAGCCGAAAGGCCCCC (((.(((....))).))): in data set [1], the Tm was 65.9 °C. Further, the folding enthalpy in data set [2] is -21.3 kcal/mol.

Turning to GGGAGCGAAAGCTATCCC ((((((....)))..))), the Tm in data set [1] is 48 °C. Further, the folding enthalpy in data set [2] was -16.6 kcal/mol.

Take GGGAGCGAAAGCTTACCC ((((((....)))..))): the Tm in data set [1] amounted to 42.5 °C. In addition, the folding enthalpy in data set [2] was -16.9 kcal/mol.

For GGGAGCGAAAGCTTCCC ((((((....))).))), the Tm in data set [1] was determined as 61.7 °C. The folding enthalpy in data set [2] is -20.5 kcal/mol.

Take GGGAGCGAAAGCTTTCCC ((((((....)))..))): the Tm in data set [1] was found to be 40.4 °C. Besides, the folding enthalpy in data set [2] was -16.3 kcal/mol.

Take GGGAGCGCGAAAGCGCCC (((..(((....)))))): the Tm in data set [1] is 58.6 °C. Moreover, the folding enthalpy in data set [2] is -10.1 kcal/mol.

GGGAGCGGAAACACTCCC (((((.(....).))))): the Tm in data set [1] amounted to 50.8 °C. Further, in data set [2], the folding enthalpy is -37.7 kcal/mol.

As to GGGAGCGGAAACGCTTCC ((.((((....)))).)), the Tm in data set [1] came out at 61.4 °C. The folding enthalpy in data set [2] is -33.7 kcal/mol.

As for GGGAGGCGAAAGCCCCCC (((.(((....))).))), the Tm in data set [1] is 64.8 °C. Moreover, in data set [2], the folding enthalpy was -17.2 kcal/mol.

GGGAGTGGAAACACTTCC ((.((((....)))).)): the Tm in data set [1] is 50.5 °C. In addition, the folding enthalpy in data set [2] was -36.2 kcal/mol.
